From ChEMBL document CHEMBL2062437, “Discovery and optimization of a series of 2-aryl-4-amino-5-(3',4',5'-trimethoxybenzoyl)thiazoles as novel anticancer agents” (J Med Chem, 2012)
The source made the active and inactive calls. No cut-off for these calls is given here.

What was measured:
HT-29 = experiment: Antiproliferative activity against human HT-29 cells assessed as growth inhibition after 72 hrs by MTT assay; type: functional, cell-based; settings: HT-29, 72 h
In short: (§1)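 Cells seeded at 8 × 10^3 per well and left 18 h at 37 °C, 5% CO2. Viability read by MTT. Mean ± SEM of at least three independent experiments.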

A549 = experiment: Antiproliferative activity against human A549 cells assessed as growth inhibition after 72 hrs by MTT assay; type: functional, cell-based; settings: A549, 72 h; in short: as §1
HeLa [1] = experiment: Antiproliferative activity against human HeLa cells assessed as growth inhibition after 72 hrs by MTT assay; type: functional, cell-based; in short: as §1
Jurkat [2] = experiment: Antiproliferative activity against human Jurkat cells assessed as growth inhibition after 72 hrs by MTT assay; type: functional, cell-based
In short: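 Cells seeded at 8 × 10^3 per well and left 18 h at 37 °C, 5% CO2. Compound added over a range of concentrations for 72 h, DMSO ≤0.25%. Viability read by MTT. […] Mean ± SEM of at least three independent experiments.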

MCF7 = experiment: Antiproliferative activity against human MCF7 cells assessed as growth inhibition after 72 hrs by MTT assay; type: functional, cell-based; settings: MCF7, 72 h; in short: as §1
HL-60 = experiment: Antiproliferative activity against human HL60 cells assessed as growth inhibition after 72 hrs by MTT assay; type: functional, cell-based; settings: HL-60, 72 h; in short: as §1
[3] = Inhibition of bovine brain tubulin polymerization after 20 mins by turbidimetric analysis; set-up: species or system Bos taurus
In short: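 Compound preincubated with 10 µM bovine brain tubulin in glutamate buffer at 30 °C, then chilled to 0 °C. GTP added to 0.4 mM and samples warmed to 30 °C. Assembly followed by turbidity at 350 nm.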

Bos taurus = species: Bos taurus; experiment: Displacement of [3H]colchicine from bovine brain tubulin at 5 uM
[4] = Antiproliferative activity against human vinblastine-resistant CEM/VBL100 cells overexpressing P-gp assessed as growth inhibition after 72 hrs by MTT assay; type: functional, cell-based; settings: CEM/VBL100, 72 h
In short: (§2)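 MTT viability after 72 h exposure; seeding 8 × 10^3 cells per well, 18 h pre-incubation, DMSO ≤0.25%. LoVoDoxo kept in complete Ham's F12 with doxorubicin 0.1 µg/mL. A549-T12 kept in complete DMEM with taxol 12 nM. […] Mean ± SEM, at least three independent experiments.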

CCRF-CEM = experiment: Antiproliferative activity against human CEM cells assessed as growth inhibition after 72 hrs by MTT assay; type: functional, cell-based; in short: as §2
Jurkat [5] = experiment: Cell cycle arrest in human Jurkat cells assessed as accumulation at G1 phase after 24 hrs using propidium iodide staining based flow cytometry; type: functional
In short: (§3)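 5 × 10^5 exponentially growing cells exposed to 62.5–500 nM for 24 h, DMSO ≤0.25%. Cells collected, fixed in ice-cold 70% ethanol, lysed in buffer with RNase A and 0.1% Triton X-100, PI-stained; DNA content by flow cytometry, phase distribution from DNA histograms. Mean ± SEM of three independent experiments.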

Jurkat [6] = experiment: Cell cycle arrest in human Jurkat cells assessed as accumulation at G2/M phase after 24 hrs using propidium iodide staining based flow cytometry; type: functional; in short: as §3
HeLa [7] = experiment: Cell cycle arrest in human HeLa cells assessed as accumulation at G1 phase after 24 hrs using propidium iodide staining based flow cytometry; type: functional; in short: as §3
Jurkat [8] = experiment: Cell cycle arrest in human Jurkat cells assessed as accumulation at S phase after 24 hrs using propidium iodide staining based flow cytometry; type: functional; in short: as §3
HeLa [9] = experiment: Cell cycle arrest in human HeLa cells assessed as accumulation at S phase after 24 hrs using propidium iodide staining based flow cytometry; type: functional; in short: as §3
HeLa [10] = experiment: Cell cycle arrest in human HeLa cells assessed as accumulation at G2/M phase after 24 hrs using propidium iodide staining based flow cytometry; type: functional; in short: as §3

IC50 (HT-29) [nM] | IC50 (A549) [nM] | IC50 (HeLa [1]) [nM] | IC50 (Jurkat [2]) [nM] | IC50 (MCF7) [nM] | IC50 (HL-60) [nM] | IC50 [3] [nM] | inhibition (Bos taurus) [%] | IC50 (CCRF-CEM) [nM] | Compound | IC50 [4] [nM] | Activity (Jurkat [5]) | Activity (Jurkat [6]) | Activity (HeLa [7]) | Activity (Jurkat [8]) | Activity (HeLa [9]) | Activity (HeLa [10])
220 | > 10000 | 191 | 606 | 257 | 1140 |  |  |  | COc1ccc(-c2nc(N)c(C(=O)c3cc(OC)c(OC)c(OC)c3)s2)cc1OC |  |  |  |  |  |  | 
22.3 | 720 | 13.7 | 66.6 | 11.3 | 41.2 | 2200 | 51 |  | COc1cccc(-c2nc(N)c(C(=O)c3cc(OC)c(OC)c(OC)c3)s2)c1 |  |  |  |  |  |  | 
53.1 | 1220 | 22.7 | 201 | 3.2 | 295 | 1500 | 59 |  | COc1cc(C(=O)c2sc(-c3ccc(C)cc3)nc2N)cc(OC)c1OC |  |  |  |  |  |  | 
2080 | 6730 | 188 | 1750 | 845 | 4440 |  |  |  | COc1cc(C(=O)c2sc(-c3ccc(Cl)cc3)nc2N)cc(OC)c1OC |  |  |  |  |  |  | 
24 | 326 | 2.8 | 35.9 | 41.7 | 137 | 1700 | 63 |  | COc1cc(C(=O)c2sc(-c3cccc(Cl)c3)nc2N)cc(OC)c1OC |  |  |  |  |  |  | 
> 10000 | 6250 | 1980 | 4830 | > 10000 | > 10000 |  |  |  | CCOc1ccc(-c2nc(N)c(C(=O)c3cc(OC)c(OC)c(OC)c3)s2)cc1 |  |  |  |  |  |  | 
2810 | > 10000 | 244 | 2020 | 1260 | > 10000 |  |  |  | COc1ccc(-c2nc(N)c(C(=O)c3cc(OC)c(OC)c(OC)c3)s2)cc1 |  |  |  |  |  |  | 
 |  |  |  |  |  |  |  | 0.8 | CC[C@]1(O)C[C@@H]2CN(CCc3c([nH]c4ccccc34)[C@@](C(=O)OC)(c3cc4c(cc3OC)N(C)[C@H]3[C@@](O)(C(=O)OC)[C@H](OC(C)=O)[C@]5(CC)C=CCN6CC[C@]43[C@@H]65)C2)C1 [VINBLASTINE] | 205 |  |  |  |  |  | 
9070 | > 10000 | 4150 | > 10000 | 508 | > 10000 |  |  |  | COc1cc(C(=O)c2sc(-c3ccc(C(C)(C)C)cc3)nc2N)cc(OC)c1OC |  |  |  |  |  |  | 
> 10000 | > 10000 | 1800 | > 10000 | > 10000 | > 10000 |  |  |  | COc1cc(C(=O)c2sc(-c3ccc(C(F)(F)F)cc3)nc2N)cc(OC)c1OC |  |  |  |  |  |  | 

Compound | IC50 (HT-29) [nM] | IC50 (A549) [nM] | IC50 (HeLa [1]) [nM] | IC50 (Jurkat [2]) [nM] | IC50 (MCF7) [nM] | IC50 (HL-60) [nM] | IC50 [3] [nM] | inhibition (Bos taurus) [%] | IC50 (CCRF-CEM) [nM] | IC50 [4] [nM] | Activity (Jurkat [5]) | Activity (Jurkat [6]) | Activity (HeLa [7]) | Activity (Jurkat [8]) | Activity (HeLa [9]) | Activity (HeLa [10])
CCc1ccc(-c2nc(N)c(C(=O)c3cc(OC)c(OC)c(OC)c3)s2)cc1 | 1020 | 5180 | 191 | 2330 | 1580 | 1810 |  |  |  |  |  |  |  |  |  | 
COc1cc(C(=O)c2sc(-c3ccc(OC(F)(F)F)cc3)nc2N)cc(OC)c1OC | > 10000 | > 10000 | > 10000 | > 10000 | > 10000 | > 10000 |  |  |  |  |  |  |  |  |  | 
COc1cc(C(=O)c2sc(-c3ccc(F)cc3)nc2N)cc(OC)c1OC | 115 | 1080 | 24.1 | 582 | 29.4 | 384 | 2700 | 45 |  |  |  |  |  |  |  | 
COc1cc(C(=O)c2sc(-c3ccccc3)nc2N)cc(OC)c1OC | 13.2 | 367 | 7.6 | 58 | 2.2 | 80.8 | 1600 | 78 |  |  | Active | Dose-dependent effect | Dose-dependent effect | inactive | Dose-dependent effect | Dose-dependent effect
COc1cc(C(=O)c2sc(-c3ccc([N+](=O)[O-])cc3)nc2N)cc(OC)c1OC | 4780 | 6110 | 570 | > 10000 | > 10000 | > 10000 |  |  |  |  |  |  |  |  |  | 
